Reference: ChEMBL document CHEMBL6092224, “The Discovery and Preclinical Profile of ALG-000184, a Prodrug of the Potent Hepatitis B Virus Capsid Assembly Modulator ALG-001075” (J Med Chem, 2024)

Experiments:
Hepatitis B virus [1] = test: Antiviral activity against HBV infected in human HepG2.117 cells by qPCR analysis; assay type: functional, organism-based
How it was run: (§1)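 HepG2.117 cells (integrated genotype D HBV genome, Tet-off promoter; kept in 1 μg/mL doxycycline) were seeded at 20,000 cells/well and given serial compound dilutions (2% DMSO) for 3 days at 37 °C. Lysates were taken in 0.33% NP40. Intracellular HBV DNA was quantified by qPCR and EC50/EC90 derived. For serum shift, 40% human serum was present during incubation. Mean ± SEM, n=3 (serum) or 13.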

[2] = Metabolic stability in human liver microsomes assessed as half life at 1 uM incubated upto 60 mins in presence of NADPH; assay type: ADME, Microsome
How it was run: (§2)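 Compound at 1 μM incubated at 37 °C with liver microsomes of each species for 0, 15, 30 and 60 min, with and without NADPH; half-life determined.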

[3] = Metabolic stability in mouse liver microsomes assessed as half life at 1 uM incubated upto 60 mins in presence of NADPH; assay type: ADME, Microsome; how it was run: as §2
Hepatitis B virus [4] = test: Antiviral activity against HBV genotype D infected in human HepG2.117 cells assessed as decrease in HBV DNA production by qPCR analysis; assay type: functional, organism-based; how it was run: as §1
[5] = Metabolic stability in rat liver microsomes assessed as half life at 1 uM incubated upto 60 mins in presence of NADPH; assay type: ADME, Microsome; how it was run: as §2
[6] = Metabolic stability in dog liver microsomes assessed as half life at 1 uM incubated upto 60 mins in presence of NADPH; assay type: ADME, Canis lupus familiaris, Microsome; how it was run: as §2
[7] = Metabolic stability in Cynomolgous monkey liver microsomes assessed as half life at 1 uM incubated upto 60 mins in presence of NADPH; assay type: ADME, Macaca fascicularis, Microsome; conditions: cynomolgus monkey; how it was run: as §2
[8] = Metabolic stability in mouse plasma assessed as half life; assay type: ADME, cell-free
[9] = Metabolic stability in rat plasma assessed as half life; assay type: ADME, cell-free
[10] = Metabolic stability in dog plasma assessed as half life; assay type: ADME, cell-free, Canis lupus familiaris
[11] = Metabolic stability in Cynomolgous monkey plasma assessed as half life; assay type: ADME, cell-free, Macaca fascicularis; conditions: cynomolgus monkey
[12] = Metabolic stability in human plasma assessed as half life; assay type: ADME, cell-free
[13] = Ratio of drug concentration in blood to plasma in rat at 5 uM incubated for 60 mins; assay type: ADME, cell-free
How it was run: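 Compound at 5 μM in whole blood of each species, 37 ± 1 °C for 60 min; blood-to-plasma ratio and red blood cell partitioning determined.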

Cytochrome P450 1A2 = Cytochrome P450 1A2 (Homo sapiens, UniProt P05177); test: Inhibition of CYP1A2 in human liver microsomes in presence of NADPH; assay type: ADME, Microsome
How it was run: (§3)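 Pooled human liver microsomes with CYP isoform-specific probe substrates, in 100 mM potassium phosphate pH 7.4, 3 mM MgCl2 and 1 mM NADPH, at 37 °C. Final test ranges were 0.069–50 μM or 0.03–100 μM; IC50 was determined.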

Cytochrome P450 2B6 = molecular target: T1, Cytochrome P450 2B6 (Homo sapiens, UniProt P20813); test: Inhibition of CYP2B6 in human liver microsomes in presence of NADPH; assay type: ADME, Microsome; how it was run: as §3
T1 sequence (P20813 whole entry): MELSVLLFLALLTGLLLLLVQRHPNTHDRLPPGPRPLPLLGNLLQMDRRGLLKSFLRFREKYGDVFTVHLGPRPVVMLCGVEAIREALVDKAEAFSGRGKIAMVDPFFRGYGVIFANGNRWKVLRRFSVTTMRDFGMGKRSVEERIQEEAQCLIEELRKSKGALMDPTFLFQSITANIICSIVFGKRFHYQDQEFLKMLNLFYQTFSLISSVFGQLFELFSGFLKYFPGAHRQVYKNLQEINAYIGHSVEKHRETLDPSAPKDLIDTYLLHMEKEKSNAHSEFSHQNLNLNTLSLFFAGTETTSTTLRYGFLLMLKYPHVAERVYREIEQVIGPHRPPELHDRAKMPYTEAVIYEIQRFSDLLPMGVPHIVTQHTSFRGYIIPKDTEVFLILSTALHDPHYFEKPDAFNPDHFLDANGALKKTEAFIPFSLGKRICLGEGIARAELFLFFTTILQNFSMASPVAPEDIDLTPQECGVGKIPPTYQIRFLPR

Cytochrome P450 2C8 = Cytochrome P450 2C8 (Homo sapiens, UniProt P10632); test: Inhibition of CYP2C8 in human liver microsomes in presence of NADPH; assay type: ADME, Microsome; how it was run: as §3
Cytochrome P450 2C9 = Cytochrome P450 2C9 (Homo sapiens, UniProt P11712); test: Inhibition of CYP2C9 in human liver microsomes in presence of NADPH; assay type: ADME, Microsome; how it was run: as §3
Cytochrome P450 2C19 = Cytochrome P450 2C19 (Homo sapiens, UniProt P33261); test: Inhibition of CYP2C19 in human liver microsomes in presence of NADPH; assay type: ADME, Microsome; how it was run: as §3
Cytochrome P450 2D6 = Cytochrome P450 2D6 (Homo sapiens, UniProt P10635); test: Inhibition of CYP2D6 in human liver microsomes in presence of NADPH; assay type: ADME, Microsome; how it was run: as §3
Cytochrome P450 3A4 = Cytochrome P450 3A4 (Homo sapiens, UniProt P08684); test: Inhibition of CYP3A4 in human liver microsomes in presence of NADPH; assay type: ADME, Microsome
How it was run: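 Pooled human liver microsomes in 100 mM potassium phosphate pH 7.4, 3 mM MgCl2, 1 mM NADPH, 37 °C, with CYP3A4-specific probe substrate; test compound over 0.069–50 μM or 0.03–100 μM final, IC50 derived.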

UGT1A1 = UGT1A1 (Homo sapiens, UniProt P22309); test: Inhibition of recombinant human UGT1A1 at 10 uM in presence of UDPGA relative to control
How it was run: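 Recombinant human UGT1A1 at 0.05 mg/mL with 5 mM UDPGA cofactor, 10 min incubation; test compound at single 10 μM concentration.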

[14] = molecular target: Solute carrier organic anion transporter family member 1B1 (Homo sapiens, UniProt Q9Y6L6); test: Inhibition of OATP1B1 (unknown origin) transfected in HEK293 cells; assay type: cell-based
How it was run: (§4)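 HEK-293 cells transfected with the uptake transporter; uptake of known probe substrates measured with test compound at eight concentrations (0.0229–50.0 μM or 0.0457–100 μM); inhibition at each concentration used to calculate IC50.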

[15] = molecular target: Solute carrier organic anion transporter family member 1B3 (Homo sapiens, UniProt Q9NPD5); test: Inhibition of OATP1B3 (unknown origin) transfected in HEK293 cells; assay type: cell-based; how it was run: as §4
[16] = Mutagenicity in Salmonella typhimurium TA98 by Ames test; assay type: toxicity; conditions: salmonella enterica subsp. enterica serovar typhimurium
[17] = Mutagenicity in Salmonella typhimurium TA100 by Ames test; assay type: toxicity; conditions: salmonella enterica subsp. enterica serovar typhimurium
[18] = Mutagenicity in Salmonella typhimurium TA1535 by Ames test; assay type: toxicity; conditions: salmonella enterica subsp. enterica serovar typhimurium
[19] = Mutagenicity in Salmonella typhimurium TA97a by Ames test; assay type: toxicity; conditions: salmonella enterica subsp. enterica serovar typhimurium
[20] = Mutagenicity in Salmonella […] by Ames test; assay type: toxicity; conditions: salmonella enterica subsp. enterica serovar typhimurium
[21] = Genotoxicity in human TK6 cells measured for 4 to 27 hrs by micronucleus test; assay type: toxicity, cell-based; conditions: time 4-27 hrs
[22] = molecular target: Voltage-gated inwardly rectifying potassium channel KCNH2 (Homo sapiens, UniProt Q12809); test: Inhibition of hERG expressed in mammalian cells at 10 uM by automated patch-clamp method; assay type: toxicity, cell-based
How it was run: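 Currents of hERG, Nav1.5 or Cav1.2 channels expressed in mammalian cells recorded by automated patch clamp (QPatch 48) at room temperature.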

[23] = Stability in simulated gastric fluid for >=13 hrs; assay type: physicochemical; conditions: simulated gi fluid
How it was run: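 Stability tested in simulated gastric fluid containing pepsin and simulated intestinal fluid containing pancreatin.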

Chain of Solute carrier organic anion transporter family member 1B1 (Q9Y6L6 whole entry): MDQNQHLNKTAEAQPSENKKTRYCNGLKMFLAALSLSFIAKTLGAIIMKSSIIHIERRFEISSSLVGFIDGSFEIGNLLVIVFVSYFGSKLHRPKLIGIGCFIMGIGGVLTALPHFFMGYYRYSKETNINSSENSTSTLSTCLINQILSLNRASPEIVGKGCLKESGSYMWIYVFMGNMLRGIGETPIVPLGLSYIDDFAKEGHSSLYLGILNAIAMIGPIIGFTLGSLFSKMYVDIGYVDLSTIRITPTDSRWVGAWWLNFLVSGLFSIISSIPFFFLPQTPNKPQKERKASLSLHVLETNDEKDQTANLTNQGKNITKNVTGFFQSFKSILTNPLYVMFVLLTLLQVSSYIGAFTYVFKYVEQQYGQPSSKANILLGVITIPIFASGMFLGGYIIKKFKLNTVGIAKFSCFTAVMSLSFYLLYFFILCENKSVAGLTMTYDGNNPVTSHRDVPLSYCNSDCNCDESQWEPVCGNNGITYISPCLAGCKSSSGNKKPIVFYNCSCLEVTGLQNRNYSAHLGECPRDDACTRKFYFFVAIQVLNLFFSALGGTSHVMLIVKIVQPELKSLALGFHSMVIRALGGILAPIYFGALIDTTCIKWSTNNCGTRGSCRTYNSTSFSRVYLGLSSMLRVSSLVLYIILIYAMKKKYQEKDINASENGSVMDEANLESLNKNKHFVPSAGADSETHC
Chain of Solute carrier organic anion transporter family member 1B3 (Q9NPD5 whole entry): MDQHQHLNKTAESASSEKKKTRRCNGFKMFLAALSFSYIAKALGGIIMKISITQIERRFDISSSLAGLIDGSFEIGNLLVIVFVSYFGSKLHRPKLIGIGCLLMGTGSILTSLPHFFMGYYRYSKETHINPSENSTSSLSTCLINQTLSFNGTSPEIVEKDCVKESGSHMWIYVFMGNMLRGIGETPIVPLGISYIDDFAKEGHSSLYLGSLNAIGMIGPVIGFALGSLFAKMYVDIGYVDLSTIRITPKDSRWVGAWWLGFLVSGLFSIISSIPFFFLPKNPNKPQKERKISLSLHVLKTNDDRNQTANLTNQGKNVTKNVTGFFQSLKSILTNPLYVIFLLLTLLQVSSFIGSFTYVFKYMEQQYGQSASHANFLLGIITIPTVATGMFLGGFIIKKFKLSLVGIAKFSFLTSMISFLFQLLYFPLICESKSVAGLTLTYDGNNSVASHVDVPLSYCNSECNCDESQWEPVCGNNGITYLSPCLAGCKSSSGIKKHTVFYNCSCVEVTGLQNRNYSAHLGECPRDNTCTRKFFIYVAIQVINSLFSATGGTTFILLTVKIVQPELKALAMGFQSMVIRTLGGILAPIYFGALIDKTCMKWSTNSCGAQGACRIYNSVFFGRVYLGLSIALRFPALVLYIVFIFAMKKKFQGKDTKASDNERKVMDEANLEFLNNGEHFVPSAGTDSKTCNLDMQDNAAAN
Chain of Cytochrome P450 2C8 (P10632 whole entry): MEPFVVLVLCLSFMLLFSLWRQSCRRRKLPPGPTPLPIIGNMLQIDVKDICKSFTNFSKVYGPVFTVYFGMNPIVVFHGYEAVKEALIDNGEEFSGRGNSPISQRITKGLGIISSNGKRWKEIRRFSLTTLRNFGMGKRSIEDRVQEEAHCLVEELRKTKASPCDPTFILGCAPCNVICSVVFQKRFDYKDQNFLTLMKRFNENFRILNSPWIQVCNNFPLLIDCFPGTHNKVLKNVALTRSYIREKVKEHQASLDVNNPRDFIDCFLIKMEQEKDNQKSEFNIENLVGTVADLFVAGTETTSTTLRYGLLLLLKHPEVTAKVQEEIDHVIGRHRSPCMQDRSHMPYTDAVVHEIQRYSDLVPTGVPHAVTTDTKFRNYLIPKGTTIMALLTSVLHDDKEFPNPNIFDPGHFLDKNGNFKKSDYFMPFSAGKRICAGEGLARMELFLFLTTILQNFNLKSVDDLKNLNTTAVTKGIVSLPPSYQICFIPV
Chain of Cytochrome P450 2C19 (P33261 whole entry): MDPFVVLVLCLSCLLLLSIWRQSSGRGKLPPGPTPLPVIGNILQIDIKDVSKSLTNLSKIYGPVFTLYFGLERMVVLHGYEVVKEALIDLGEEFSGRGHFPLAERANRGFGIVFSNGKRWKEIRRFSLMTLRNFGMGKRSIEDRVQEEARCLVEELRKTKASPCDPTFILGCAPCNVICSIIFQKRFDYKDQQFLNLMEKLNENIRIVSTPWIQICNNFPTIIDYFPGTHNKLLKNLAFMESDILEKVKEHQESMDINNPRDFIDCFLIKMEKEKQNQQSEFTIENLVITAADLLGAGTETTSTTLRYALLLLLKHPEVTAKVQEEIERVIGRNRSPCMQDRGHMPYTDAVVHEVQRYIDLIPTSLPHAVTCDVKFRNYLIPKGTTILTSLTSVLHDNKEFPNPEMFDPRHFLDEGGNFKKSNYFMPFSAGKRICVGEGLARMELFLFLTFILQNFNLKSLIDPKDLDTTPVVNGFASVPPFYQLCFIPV
Chain of UGT1A1 (P22309 whole entry): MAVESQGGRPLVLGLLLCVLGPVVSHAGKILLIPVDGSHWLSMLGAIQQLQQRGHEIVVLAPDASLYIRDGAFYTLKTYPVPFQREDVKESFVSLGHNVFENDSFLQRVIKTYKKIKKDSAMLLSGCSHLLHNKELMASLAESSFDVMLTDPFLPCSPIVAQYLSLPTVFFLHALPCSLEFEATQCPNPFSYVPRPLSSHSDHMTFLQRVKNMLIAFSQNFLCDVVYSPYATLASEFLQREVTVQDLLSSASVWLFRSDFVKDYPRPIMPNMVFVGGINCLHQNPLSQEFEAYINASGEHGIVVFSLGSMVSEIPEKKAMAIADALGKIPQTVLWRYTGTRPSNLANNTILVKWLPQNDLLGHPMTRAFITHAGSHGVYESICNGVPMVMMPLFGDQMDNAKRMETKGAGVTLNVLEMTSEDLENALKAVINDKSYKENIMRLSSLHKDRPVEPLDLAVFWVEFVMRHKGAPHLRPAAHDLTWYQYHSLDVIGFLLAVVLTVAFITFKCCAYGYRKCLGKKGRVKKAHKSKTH
Chain of Cytochrome P450 1A2 (P05177 whole entry, canonical isoform): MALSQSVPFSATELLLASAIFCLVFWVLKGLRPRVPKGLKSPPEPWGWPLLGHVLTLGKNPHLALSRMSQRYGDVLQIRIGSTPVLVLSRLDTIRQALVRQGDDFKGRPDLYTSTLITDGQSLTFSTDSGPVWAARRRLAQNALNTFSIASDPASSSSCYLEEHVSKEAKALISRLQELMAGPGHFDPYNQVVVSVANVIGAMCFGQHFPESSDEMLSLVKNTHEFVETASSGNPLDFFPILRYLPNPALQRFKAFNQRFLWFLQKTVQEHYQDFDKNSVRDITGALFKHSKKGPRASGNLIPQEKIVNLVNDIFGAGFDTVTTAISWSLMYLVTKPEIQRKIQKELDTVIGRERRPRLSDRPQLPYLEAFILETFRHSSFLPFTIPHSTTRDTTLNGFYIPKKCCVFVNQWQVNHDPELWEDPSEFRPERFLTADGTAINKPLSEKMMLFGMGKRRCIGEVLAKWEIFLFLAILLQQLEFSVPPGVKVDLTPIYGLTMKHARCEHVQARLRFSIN
Chain of Cytochrome P450 2C9 (P11712 whole entry): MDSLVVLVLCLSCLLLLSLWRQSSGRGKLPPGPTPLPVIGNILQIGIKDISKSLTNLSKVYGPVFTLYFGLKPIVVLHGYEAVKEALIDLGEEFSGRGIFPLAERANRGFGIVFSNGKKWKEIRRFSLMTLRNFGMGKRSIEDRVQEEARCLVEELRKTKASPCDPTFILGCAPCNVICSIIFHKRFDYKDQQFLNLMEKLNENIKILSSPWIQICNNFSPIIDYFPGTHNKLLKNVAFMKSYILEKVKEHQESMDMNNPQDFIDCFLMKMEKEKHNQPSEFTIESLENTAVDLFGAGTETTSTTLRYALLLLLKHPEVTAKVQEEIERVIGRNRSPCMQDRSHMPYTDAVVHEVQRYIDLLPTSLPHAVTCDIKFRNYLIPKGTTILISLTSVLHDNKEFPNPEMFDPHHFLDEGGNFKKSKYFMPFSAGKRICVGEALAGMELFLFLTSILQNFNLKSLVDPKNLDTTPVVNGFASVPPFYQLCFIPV
Chain of Cytochrome P450 2D6 (P10635 whole entry): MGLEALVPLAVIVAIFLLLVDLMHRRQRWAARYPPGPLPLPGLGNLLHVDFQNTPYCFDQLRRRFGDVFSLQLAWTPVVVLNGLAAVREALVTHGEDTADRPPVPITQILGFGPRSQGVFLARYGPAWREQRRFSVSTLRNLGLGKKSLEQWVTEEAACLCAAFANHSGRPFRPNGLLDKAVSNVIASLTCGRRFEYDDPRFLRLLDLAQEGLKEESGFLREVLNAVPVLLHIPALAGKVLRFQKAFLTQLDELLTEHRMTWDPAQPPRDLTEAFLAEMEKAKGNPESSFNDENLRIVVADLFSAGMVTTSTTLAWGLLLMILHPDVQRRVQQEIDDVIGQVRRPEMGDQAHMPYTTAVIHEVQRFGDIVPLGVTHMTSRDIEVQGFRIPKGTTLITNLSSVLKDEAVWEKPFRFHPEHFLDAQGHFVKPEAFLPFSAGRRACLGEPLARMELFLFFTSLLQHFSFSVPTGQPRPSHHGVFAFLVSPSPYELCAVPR
Chain of Cytochrome P450 3A4 (P08684 whole entry): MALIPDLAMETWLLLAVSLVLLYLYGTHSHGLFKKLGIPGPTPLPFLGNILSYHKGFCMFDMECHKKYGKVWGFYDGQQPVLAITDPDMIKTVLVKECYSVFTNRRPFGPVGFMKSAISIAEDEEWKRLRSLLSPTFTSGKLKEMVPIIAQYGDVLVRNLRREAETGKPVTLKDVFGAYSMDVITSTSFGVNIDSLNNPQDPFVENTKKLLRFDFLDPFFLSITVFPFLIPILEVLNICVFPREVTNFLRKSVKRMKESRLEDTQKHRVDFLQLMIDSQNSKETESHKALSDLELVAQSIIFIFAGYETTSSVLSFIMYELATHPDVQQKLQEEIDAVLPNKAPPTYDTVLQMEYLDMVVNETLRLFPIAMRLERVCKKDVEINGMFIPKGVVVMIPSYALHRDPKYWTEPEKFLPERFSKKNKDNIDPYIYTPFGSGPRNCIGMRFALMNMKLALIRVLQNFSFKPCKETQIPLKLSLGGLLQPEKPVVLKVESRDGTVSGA

Structure (SMILES) | half-life at 1 µM [2] [h] | half-life at 1 µM [3] [h] | EC50 (Hepatitis B virus [4]) [µM] | half-life at 1 µM [5] [h] | half-life at 1 µM [6] [h] | half-life at 1 µM [7] [h] | half-life [8] [h] | half-life [9] [h] | half-life [10] [h] | half-life [11] [h] | half-life [12] [h] | IC50 (Cytochrome P450 1A2) [µM] | IC50 (Cytochrome P450 2B6) [µM] | IC50 (Cytochrome P450 2C8) [µM] | IC50 (Cytochrome P450 2C9) [µM] | IC50 (Cytochrome P450 2C19) [µM] | IC50 (Cytochrome P450 2D6) [µM] | IC50 (Cytochrome P450 3A4) [µM] | inhibition at 10 µM (UGT1A1) [%] | IC50 [14] [µM] | further results
C#CC1(NC(=O)C(=O)c2c(C)c(C(=O)Nc3ccc(F)c(C#N)c3)n(C)c2C)COC1 | > 1 | > 1 | 0.00063 | > 1 | > 1 | > 1 | > 4 | > 4 | > 4 | > 4 | > 4 | > 50 | > 50 | 48.6 | > 50 | > 50 | > 50 | > 50 | 7.3 | > 11.8 | EC50 (Hepatitis B virus [1]): 0.00063 µM; EC90 (Hepatitis B virus [4]): 0.00317 µM; blood plasma ratio at 1 h, 5 µM [13]: 0.72; IC50 [15]: > 11.8 µM; Activity [16]: Non-toxic; Activity [17]: Non-toxic; Activity [18]: Non-toxic; Activity [19]: Non-toxic; Activity [20]: Non-toxic; Activity [21]: Non-toxic; IC50 [22]: > 10 µM
C#CC1(N(COP(=O)([O-])[O-])C(=O)C(=O)c2c(C)c(C(=O)Nc3ccc(F)c(C#N)c3)n(C)c2C)COC1.[Na+].[Na+] | > 1 | > 1 | 0.00145 | > 1 | > 1 | > 1 | > 4 | > 4 | > 4 | > 4 | > 4 | > 100 | > 100 | > 100 | > 100 | > 100 | > 100 | > 100 | 11.2 | ~50 | IC50 [15]: ~50 µM; Activity [16]: Non-toxic; Activity [17]: Non-toxic; Activity [18]: Non-toxic; Activity [19]: Non-toxic; Activity [20]: Non-toxic; Activity [21]: Non-toxic; IC50 [22]: > 300 µM; Stability [23]: Stable
